Bioassay records (PubChem BioAssay)
ALR H2O2 inh = blocks human ALR sulfhydryl oxidase activity. P55789. purified ALR, DTT oxidation, H2O2 HRP-luminol luminescence. inhibition, % (concentration not given with the values). hit rate 3.8% among 290,000;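 active = mean replicate inhibition above about 79%, with every replicate also reaching it, limit read from the data; inconclusive = only one of the two criteria met; inactive = mean below limit and not every replicate reaching it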
Target sequence (P55789 whole entry, looked up): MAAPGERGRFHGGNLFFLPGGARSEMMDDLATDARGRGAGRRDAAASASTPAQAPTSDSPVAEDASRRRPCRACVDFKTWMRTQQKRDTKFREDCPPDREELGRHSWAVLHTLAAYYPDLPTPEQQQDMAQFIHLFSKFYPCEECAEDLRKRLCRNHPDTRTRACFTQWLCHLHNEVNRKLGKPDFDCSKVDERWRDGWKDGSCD
NALP3 yeast inh = inhibitors of NALP3 inflammasome in yeast | Yeast reconstituted NLRP3/ASC/caspase-1, beta-gal luminescence, 24 h | inhibition, % at 10 µM | hit rate 0.39% among 330,000 | AID 2825;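 active = inhibition of 50% or more; inactive = inhibition below 50%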;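 note: plate controls were induced DMSO wells for no effect and uninduced yeast grown without galactose for full effect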
NALP1 inh = inhibitors of NALP1 inflammasome in yeast. AID 2071. hit rate 0.61% among 280,000. S. cerevisiae NALP1/ASC/caspase-1 growth, X-gal OD620, 72 h. inhibition, % at 10 µM; in the data active = inhibition mostly above about 24%, no sharp cut-off; inactive = mostly below about 32%
ATG4B inh = ATG4B (human) cysteine protease inhibition | Q9Y4P1 | ATG4B cleavage of LC3-PLA2, NBD-HPC fluorescence, 1 h | inhibition, % at 8.33 µM | hit rate 0.51% among 340,000 | AID 504462; in the data active = inhibition above about 40%
UCH37 inh = human UCH37 deubiquitinating enzyme inhibition. Q9Y5K5. purified proteasome/UCH37, Ub-AMC cleavage fluorescence. inhibition, % (concentration not given with the values). hit rate 0.33% among 330,000. AID 588478;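 active = mean inhibition over replicate wells above about 20%, limit read from the data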;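 note: 0% = compound-free wells with enzyme and 100% = wells lacking proteasome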
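Test system – human UCH37 enzyme supplied as purified proteasome complex · Incubation – 30 min preincubation with enzyme, 25 min cleavage at room temperature · Detection – AMC fluorescence from Ub-AMC cleavage, excitation 355 nm, emission 460 nm · Benchmarks – no-proteasome wells (full inhibition) and compound-free wells (no inhibition)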
Calb FLC = C. albicans growth modulation with fluconazole; hit rate 0.57% among 300,000; C. albicans CaCi-2 (fluconazole-resistant clinical isolate) + fluconazole, Alamar Blue growth, 48 h; growth inhibition, % (concentration not given with the values);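 active = growth inhibition above about 58% in most replicates, limit read from the data, passing the limit was not always enough; inconclusive = exactly half the replicates above a set limit; inactive = most replicates below a set limit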;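 note: all wells also contain fluconazole at 8 µg/ml as a sub-toxic cotreatment; 0% = median of DMSO wells and 100% = median of geldanamycin control wells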
NALP3 confirm = confirmation of NALP3 inhibitors in yeast | shares compounds with NALP3 yeast inh | AID 435006 | hit rate 81% among 1,300 | inhibition, % at 10 µM | yeast expressing human NALP3, luminescence; in the data active = inhibition above about 48%
Casp1 ASC ctr = caspase-1-ASC yeast counter-screen hit; shares compounds with NALP3 yeast inh; inhibition, % at 10 µM; yeast expressing Caspase-1-ASC, luminescence counter screen; hit rate 66% among 1,000; AID 488784
NALP3 retest = yeast NALP3 inhibition, confirmed on retest; shares compounds with NALP3 yeast inh; inhibition, % at 10 µM; yeast expressing human NALP3, luminescence read-out; hit rate 53% among 1,000
* marks the source's active call; other numbers are inactive results; ? = inconclusive; . = no result given. The list is not random: actives were taken first. Their share in the collection is about 4.8%. Cut-off read from the data, not from the text of the source, unless noted: active = inhibition above about 50%; inactive = the rest.

SMILES	ALR H2O2 inh	NALP3 yeast inh	NALP1 inh	ATG4B inh	UCH37 inh	Calb FLC	NALP3 confirm	Casp1 ASC ctr	NALP3 retest
CNC(=O)/C(C#N)=C/c1ccc(OCCOc2ccccc2)cc1	-4	56*	15	-1	2	-2	73*	58*	48
Cc1ccc(C(=O)CNc2ccccc2C)cc1	1	-9	32	14	1	-17	.	.	.
CCSc1nnc(NC(=O)C2CCCCC2)s1	-8	61*	13	-1	1	29	79*	67*	61*
CC(C)N=c1cc2n(-c3ccc(Cl)cc3)c3ccccc3nc-2cc1Nc1ccc(Cl)cc1	-18	56*	.	-6	0	.	68*	.	.
O=C(NN=Cc1ccc(Cl)s1)C1COc2ccccc2O1 (configuration not stated)	.	.	.	.	3	.	.	.	.
CCCCc1ccc(-c2nc(N)n[nH]2)cc1	0	54*	14	-9	2	65	78*	95*	85*
CC1CCCN(CCOc2cccc(Oc3ccccc3)c2)C1 (configuration not stated)	2	50*	22	8	2	-3	56*	45	40
CC(=Nc1cccc(O)c1)c1sc2ccccc2c1O	44	52*	7	-9	0	39	50*	19	23
CC(/C=C/c1ccccc1)=NNC(=O)c1cc([N+](=O)[O-])cc([N+](=O)[O-])c1	.	.	.	.	3	.	.	.	.
NCCc1nnc(SCc2c(Cl)cccc2Cl)o1	-11	84*	39*	2	1	5	82*	83*	92*
CSc1nnc(NC(=O)C2CCCCC2)s1	-8	55*	.	-2	3	.	75*	58*	38
O=C(Nc1cccc(S(=O)(=O)N2CCOCC2)c1)c1ccc2ccccc2n1	-1	-104	.	-11	2	8	-2	.	.
Cc1ccccc1-c1n[nH]c(=S)n1N=Cc1ccc(-c2ccccc2Br)o1	.	.	.	.	3	.	.	.	.
COC(=O)CN(c1ccc(C)cc1)S(=O)(=O)c1ccc(F)cc1	-20	58*	10	-1	3	14	55*	.	.
c1ccc(Sc2cccc3ccccc23)c(CNC2=NCCN2)c1	-6	74*	78*	6	7	?	63*	49	70*
O=c1c2ccc(Cl)cc2nc(-c2cccc(C(F)(F)F)c2)n1O	-8	52*	2	6	5	79*	63*	44	52*
COc1ccc(C(=O)NC(=S)NNC(=O)c2ccc(C)cc2)cc1	0	54*	.	-6	0	107*	66*	55*	60*
Cc1ccc(NC(=S)NNC(C)(C)C)cc1	22	51*	30	-3	0	-18	43	61*	31
CC(=NNS(=O)(=O)c1ccc(C)c([N+](=O)[O-])c1)c1ccc2c(c1)OCO2	.	.	.	.	4	.	.	.	.
O=C(NN=Cc1coc2ccc(Cl)cc2c1=O)c1ccc(O)cc1	.	.	.	.	-4	.	.	.	.
CN=C1S/C(=C\c2ccc(O)c(Br)c2)C(=O)N1C	96*	68*	20	-3	4	2	84*	78*	72*
O=[N+]([O-])c1ccc(Cl)c2cccnc12	-24	13	0	-4	5	?	.	.	.
CC(=NOc1nc(C)cc(C)n1)c1ccc(Br)cc1	.	.	.	.	4	.	.	.	.
COc1cc(C)c(S(=O)(=O)N2CCCC2)cc1C	-2	77*	24	0	1	1	83*	87*	65*
COc1cccc(NC(=O)c2cccs2)c1	-32	68*	10	-6	3	-1	81*	71*	57*
CC(=NNc1ccc(F)cc1)c1ccncc1	.	.	.	.	-1	.	.	.	.
CCOC(=O)c1c(NC(=O)CC2SC(=NC)N(C)C2=O)sc(C)c1C (configuration not stated)	-1	60*	12	-2	-6	19	59*	60*	43
